Measurements reported in ChEMBL document CHEMBL5696442, “Discovery of type II inhibitors of TGFβ-activated kinase 1 (TAK1) and mitogen-activated protein kinase kinase kinase kinase 2 (MAP4K2)” (J Med Chem, 2015).

Tests used:
[1] = Cmax in Swiss albino mouse at 1 mg/kg, iv measured upto 24 hrs by LC/MS/MS analysis; assay type: ADME, organism-based; conditions: in vivo
In short: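 Male Swiss albino mice. […] Blood was taken into K2EDTA from three mice per time point, from 0 to 24 h. Plasma was precipitated with acetonitrile and analysed by LC/MS/MS (LLOQ 1.138 ng/mL).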

[2] = target: Mitogen-activated protein kinase kinase kinase 20 (Homo sapiens, UniProt Q9NYL2); experiment: Inhibition of ZAK Lys1 labeling site in human A-375 cells at 0.5 uM by KiNativ Profiling analysis relative to control; assay type: cell-based
Chain of Mitogen-activated protein kinase kinase kinase 20 (Q9NYL2 2-800 limits assumed): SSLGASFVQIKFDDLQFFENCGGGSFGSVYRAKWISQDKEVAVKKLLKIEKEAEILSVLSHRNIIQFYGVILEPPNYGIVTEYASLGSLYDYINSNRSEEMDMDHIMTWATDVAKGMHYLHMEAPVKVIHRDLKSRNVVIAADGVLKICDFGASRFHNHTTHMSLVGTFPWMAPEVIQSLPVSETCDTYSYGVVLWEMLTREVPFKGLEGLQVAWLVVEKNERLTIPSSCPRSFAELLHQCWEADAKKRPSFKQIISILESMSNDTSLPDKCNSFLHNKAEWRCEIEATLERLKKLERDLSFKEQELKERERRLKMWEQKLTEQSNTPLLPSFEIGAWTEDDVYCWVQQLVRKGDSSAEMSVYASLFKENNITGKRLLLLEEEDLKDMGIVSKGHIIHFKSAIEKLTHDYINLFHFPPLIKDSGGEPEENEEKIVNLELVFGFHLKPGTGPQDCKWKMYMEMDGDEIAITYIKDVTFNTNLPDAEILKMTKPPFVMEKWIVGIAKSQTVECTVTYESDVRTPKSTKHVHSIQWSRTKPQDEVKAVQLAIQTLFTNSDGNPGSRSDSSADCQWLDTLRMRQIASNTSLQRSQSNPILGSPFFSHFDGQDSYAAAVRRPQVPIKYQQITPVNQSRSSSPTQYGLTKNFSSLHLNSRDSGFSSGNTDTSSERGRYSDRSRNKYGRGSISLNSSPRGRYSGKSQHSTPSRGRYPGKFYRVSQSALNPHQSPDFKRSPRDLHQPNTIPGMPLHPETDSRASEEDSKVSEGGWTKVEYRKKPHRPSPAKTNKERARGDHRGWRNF

[3] = target: Tyrosine-protein kinase ABL1 (Homo sapiens, UniProt P00519); experiment: Inhibition of ABL Lys1 labeling site in human A-375 cells at 0.5 uM by KiNativ Profiling analysis relative to control; assay type: cell-based
[4] = tested on: 293-IL-1R; experiment: Inhibition of IL-1alpha induced p38 phosphorylation level in human 293-IL-1R cells preincubated for 1 hr followed by IL-1 alpha stimulation and measured after 30 mins by Western blot analysis; assay type: functional, cell-based; conditions: dose 0.01-10 µM
[5] = target: T1, Dual specificity mitogen-activated protein kinase kinase 6 (Homo sapiens) (UniProt P52564); experiment: Inhibition of MAP2K6 ACT labeling site in human Huh-7 cells at 1 uM by KiNativ Profiling analysis relative to control; assay type: cell-based
T1 sequence (whole entry): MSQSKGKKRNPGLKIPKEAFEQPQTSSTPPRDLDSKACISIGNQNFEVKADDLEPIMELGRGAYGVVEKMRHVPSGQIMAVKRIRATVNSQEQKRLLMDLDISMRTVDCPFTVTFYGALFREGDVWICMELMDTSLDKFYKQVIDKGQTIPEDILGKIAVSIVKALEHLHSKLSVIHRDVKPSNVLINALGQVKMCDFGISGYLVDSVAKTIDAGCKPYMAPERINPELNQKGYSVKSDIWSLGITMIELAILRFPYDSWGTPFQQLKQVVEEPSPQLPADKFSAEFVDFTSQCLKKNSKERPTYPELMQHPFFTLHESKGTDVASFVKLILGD

[6] = target: Serine/threonine-protein kinase WNK4 (Homo sapiens) (UniProt Q96J92); experiment: Inhibition of Wnk4 ACT labeling site in human Huh-7 cells at 1 uM by KiNativ Profiling analysis relative to control; assay type: cell-based
Chain of Serine/threonine-protein kinase WNK4 (Homo sapiens) (Q96J92 whole entry): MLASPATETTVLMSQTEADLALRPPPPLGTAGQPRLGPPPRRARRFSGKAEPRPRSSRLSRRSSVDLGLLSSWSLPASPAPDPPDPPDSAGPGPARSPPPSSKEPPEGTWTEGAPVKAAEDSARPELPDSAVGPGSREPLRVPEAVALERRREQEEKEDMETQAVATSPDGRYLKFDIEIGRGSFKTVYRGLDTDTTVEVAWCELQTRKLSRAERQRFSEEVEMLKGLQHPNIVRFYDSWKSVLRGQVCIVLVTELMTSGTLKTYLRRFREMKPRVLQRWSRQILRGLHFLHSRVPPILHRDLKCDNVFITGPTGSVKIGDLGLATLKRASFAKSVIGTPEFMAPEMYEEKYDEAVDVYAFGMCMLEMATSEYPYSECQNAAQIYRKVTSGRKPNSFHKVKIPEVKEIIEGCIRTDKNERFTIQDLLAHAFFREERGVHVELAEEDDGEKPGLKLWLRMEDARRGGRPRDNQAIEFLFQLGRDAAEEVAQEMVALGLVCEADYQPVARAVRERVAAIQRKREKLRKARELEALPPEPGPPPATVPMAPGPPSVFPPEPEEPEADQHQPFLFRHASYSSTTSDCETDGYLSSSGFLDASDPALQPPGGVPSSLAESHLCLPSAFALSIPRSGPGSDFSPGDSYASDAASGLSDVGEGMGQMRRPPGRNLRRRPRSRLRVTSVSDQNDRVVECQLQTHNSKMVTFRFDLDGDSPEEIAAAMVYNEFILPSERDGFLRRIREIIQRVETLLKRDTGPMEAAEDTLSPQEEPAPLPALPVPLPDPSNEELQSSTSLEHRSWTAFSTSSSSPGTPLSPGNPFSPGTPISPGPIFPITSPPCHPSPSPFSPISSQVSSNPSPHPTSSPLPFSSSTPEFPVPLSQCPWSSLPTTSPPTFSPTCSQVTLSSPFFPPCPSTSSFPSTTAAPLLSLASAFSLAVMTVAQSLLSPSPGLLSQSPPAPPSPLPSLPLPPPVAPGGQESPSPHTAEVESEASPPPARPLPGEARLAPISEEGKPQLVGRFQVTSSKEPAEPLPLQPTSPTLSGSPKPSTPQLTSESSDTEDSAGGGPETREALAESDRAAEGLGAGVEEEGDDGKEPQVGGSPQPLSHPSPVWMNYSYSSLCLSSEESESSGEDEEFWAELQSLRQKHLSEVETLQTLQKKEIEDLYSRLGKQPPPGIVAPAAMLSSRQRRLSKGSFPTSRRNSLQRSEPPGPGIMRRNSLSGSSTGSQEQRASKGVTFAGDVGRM

[7] = target: Phosphatidylinositol 4-kinase alpha (Homo sapiens) (UniProt P42356); experiment: Inhibition of PI4KA ATP labeling site in human Huh-7 cells at 1 uM by KiNativ Profiling analysis relative to control; assay type: cell-based
[8] = target: Phosphatidylinositol 4-kinase beta (Homo sapiens) (UniProt Q9UBF8); experiment: Inhibition of PI4KB ATP labeling site harbouring VPHTQAVVLNSKDKAPYLIYVEVLECENFDTTSVPAR in human Huh-7 cell lysate at 1 uM by KiNativ Profiling analysis relative to control; assay type: subcellular
Chain of Phosphatidylinositol 4-kinase beta (Homo sapiens) (Q9UBF8 2-816 limits assumed): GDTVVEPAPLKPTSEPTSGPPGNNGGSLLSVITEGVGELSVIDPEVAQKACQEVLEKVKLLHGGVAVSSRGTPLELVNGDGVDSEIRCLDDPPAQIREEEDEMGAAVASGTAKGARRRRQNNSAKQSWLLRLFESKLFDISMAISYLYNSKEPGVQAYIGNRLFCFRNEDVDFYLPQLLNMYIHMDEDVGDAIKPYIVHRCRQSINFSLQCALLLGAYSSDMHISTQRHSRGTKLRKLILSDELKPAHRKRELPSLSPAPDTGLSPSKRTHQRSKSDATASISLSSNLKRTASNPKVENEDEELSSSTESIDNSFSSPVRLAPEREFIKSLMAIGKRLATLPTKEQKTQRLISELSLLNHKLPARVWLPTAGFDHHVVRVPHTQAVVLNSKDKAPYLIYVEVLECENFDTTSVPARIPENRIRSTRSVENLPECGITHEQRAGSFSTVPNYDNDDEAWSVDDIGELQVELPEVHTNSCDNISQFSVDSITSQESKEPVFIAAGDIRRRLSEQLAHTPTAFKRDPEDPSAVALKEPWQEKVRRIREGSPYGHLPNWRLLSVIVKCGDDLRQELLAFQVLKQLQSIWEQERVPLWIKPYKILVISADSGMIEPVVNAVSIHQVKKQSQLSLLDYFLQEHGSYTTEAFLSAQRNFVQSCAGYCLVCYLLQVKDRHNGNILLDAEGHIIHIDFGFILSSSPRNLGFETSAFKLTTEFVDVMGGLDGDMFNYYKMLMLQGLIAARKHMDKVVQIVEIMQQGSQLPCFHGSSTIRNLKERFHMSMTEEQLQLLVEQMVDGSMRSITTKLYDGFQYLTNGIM

[9] = target: T2, Phosphatidylinositol 5-phosphate 4-kinase type-2 alpha (Homo sapiens) (UniProt P48426); experiment: Inhibition of PIP4K2A ATP labeling site harbouring TVKHGAGAEISTVNPEQYSK in human Huh-7 cell lysate at 1 uM by KiNativ Profiling analysis relative to control; assay type: subcellular
T2 sequence (whole entry): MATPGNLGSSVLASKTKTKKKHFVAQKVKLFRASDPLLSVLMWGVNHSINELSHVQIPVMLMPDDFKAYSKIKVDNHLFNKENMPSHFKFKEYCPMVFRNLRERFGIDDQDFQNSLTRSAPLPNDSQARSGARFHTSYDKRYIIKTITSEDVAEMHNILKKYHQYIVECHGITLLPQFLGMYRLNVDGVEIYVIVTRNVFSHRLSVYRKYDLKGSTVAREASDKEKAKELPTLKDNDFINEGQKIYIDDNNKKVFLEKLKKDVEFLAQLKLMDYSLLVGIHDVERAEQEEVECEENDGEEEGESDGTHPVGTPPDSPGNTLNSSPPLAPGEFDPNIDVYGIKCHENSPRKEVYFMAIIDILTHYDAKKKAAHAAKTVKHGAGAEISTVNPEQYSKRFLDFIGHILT

[10] = target: Serine/threonine-protein kinase 10 (Homo sapiens) (UniProt O94804); experiment: Inhibition of LOK Lys2 labeling site in human A-375 cells at 5 uM by KiNativ Profiling analysis relative to control; assay type: cell-based
Chain of Serine/threonine-protein kinase 10 (Homo sapiens) (O94804 whole entry, looked up): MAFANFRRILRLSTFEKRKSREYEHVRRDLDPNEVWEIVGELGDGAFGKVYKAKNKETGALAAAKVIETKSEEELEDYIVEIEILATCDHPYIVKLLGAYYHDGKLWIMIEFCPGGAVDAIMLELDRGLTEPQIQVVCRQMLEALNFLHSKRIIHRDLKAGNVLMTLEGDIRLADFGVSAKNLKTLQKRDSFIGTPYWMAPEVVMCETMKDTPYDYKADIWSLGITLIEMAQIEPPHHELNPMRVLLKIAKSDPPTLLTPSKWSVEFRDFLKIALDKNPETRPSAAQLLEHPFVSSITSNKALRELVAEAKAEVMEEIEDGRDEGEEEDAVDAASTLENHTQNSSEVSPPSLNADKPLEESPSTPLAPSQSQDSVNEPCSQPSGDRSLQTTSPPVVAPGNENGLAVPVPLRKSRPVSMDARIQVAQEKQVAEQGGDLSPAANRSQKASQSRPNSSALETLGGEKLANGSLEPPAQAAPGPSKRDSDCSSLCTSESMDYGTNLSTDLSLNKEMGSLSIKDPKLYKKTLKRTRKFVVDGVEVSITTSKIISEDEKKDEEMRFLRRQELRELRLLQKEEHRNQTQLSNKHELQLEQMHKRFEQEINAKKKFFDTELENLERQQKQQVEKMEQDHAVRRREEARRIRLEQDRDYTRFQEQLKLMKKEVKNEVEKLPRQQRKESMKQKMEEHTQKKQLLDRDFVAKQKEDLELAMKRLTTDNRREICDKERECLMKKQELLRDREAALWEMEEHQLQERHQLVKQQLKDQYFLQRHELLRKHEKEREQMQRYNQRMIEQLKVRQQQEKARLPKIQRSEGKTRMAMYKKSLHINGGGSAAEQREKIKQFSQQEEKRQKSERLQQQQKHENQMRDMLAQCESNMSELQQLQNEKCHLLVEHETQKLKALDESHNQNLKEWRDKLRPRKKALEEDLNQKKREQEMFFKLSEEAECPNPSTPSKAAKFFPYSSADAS

[11] = target: T3, Receptor-interacting serine/threonine-protein kinase 4 (Homo sapiens) (UniProt P57078); experiment: Inhibition of ANKRD3 Lys1 labeling site in human A-375 cells at 5 uM by KiNativ Profiling analysis relative to control; assay type: cell-based
T3 sequence (whole entry): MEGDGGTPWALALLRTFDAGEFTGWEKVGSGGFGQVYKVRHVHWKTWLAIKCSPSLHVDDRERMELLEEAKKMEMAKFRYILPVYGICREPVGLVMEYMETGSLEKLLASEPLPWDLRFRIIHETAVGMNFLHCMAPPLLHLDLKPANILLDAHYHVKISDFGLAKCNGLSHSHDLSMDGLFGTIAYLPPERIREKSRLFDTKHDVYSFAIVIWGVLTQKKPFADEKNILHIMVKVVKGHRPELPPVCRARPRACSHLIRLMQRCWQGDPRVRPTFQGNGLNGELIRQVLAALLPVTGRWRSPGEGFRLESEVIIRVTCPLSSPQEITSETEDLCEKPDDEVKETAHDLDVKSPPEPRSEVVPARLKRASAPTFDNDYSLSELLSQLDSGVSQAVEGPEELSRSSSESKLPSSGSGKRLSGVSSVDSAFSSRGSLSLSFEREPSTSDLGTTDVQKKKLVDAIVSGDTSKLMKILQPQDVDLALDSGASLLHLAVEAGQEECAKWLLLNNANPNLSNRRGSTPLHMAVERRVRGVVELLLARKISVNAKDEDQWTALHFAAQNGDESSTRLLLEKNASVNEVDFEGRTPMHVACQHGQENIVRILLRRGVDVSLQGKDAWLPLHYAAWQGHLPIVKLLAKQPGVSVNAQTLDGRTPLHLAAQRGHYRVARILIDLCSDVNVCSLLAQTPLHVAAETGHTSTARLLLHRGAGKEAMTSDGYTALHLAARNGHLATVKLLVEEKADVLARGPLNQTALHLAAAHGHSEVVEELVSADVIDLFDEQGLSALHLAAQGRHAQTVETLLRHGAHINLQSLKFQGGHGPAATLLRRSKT

[12] = target: Cyclin-dependent kinase 1 (Homo sapiens) (UniProt P06493); experiment: Inhibition of CDC2 Lys2 labeling site harbouring DLKPQNLLIDDKGTIK in human A-375 cells at 5 uM by KiNativ Profiling analysis relative to control; assay type: cell-based
Chain of Cyclin-dependent kinase 1 (Homo sapiens) (P06493 whole entry, looked up): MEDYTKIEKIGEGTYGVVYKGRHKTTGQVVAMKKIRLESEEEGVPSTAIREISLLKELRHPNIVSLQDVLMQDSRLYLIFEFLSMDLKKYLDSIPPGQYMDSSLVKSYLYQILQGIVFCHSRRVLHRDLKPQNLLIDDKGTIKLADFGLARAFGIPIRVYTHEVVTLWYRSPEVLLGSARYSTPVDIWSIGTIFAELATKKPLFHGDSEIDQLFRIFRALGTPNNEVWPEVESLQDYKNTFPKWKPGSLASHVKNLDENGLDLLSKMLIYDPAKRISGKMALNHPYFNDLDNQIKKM

[13] = target: Fibroblast growth factor receptor 1 (Homo sapiens) (UniProt P11362); experiment: Inhibition of FGFR1 (unknown origin) at 1 uM by Ambit Kinomescan binding assay relative to control; values are per cent of control
[14] = target: Serine/threonine-protein kinase MARK1 (Homo sapiens) (UniProt Q9P0L2); experiment: Inhibition of MARK1 (unknown origin) at 1 uM by Ambit Kinomescan binding assay relative to control; values are per cent of control
Chain of Serine/threonine-protein kinase MARK1 (Homo sapiens) (Q9P0L2 whole entry, looked up): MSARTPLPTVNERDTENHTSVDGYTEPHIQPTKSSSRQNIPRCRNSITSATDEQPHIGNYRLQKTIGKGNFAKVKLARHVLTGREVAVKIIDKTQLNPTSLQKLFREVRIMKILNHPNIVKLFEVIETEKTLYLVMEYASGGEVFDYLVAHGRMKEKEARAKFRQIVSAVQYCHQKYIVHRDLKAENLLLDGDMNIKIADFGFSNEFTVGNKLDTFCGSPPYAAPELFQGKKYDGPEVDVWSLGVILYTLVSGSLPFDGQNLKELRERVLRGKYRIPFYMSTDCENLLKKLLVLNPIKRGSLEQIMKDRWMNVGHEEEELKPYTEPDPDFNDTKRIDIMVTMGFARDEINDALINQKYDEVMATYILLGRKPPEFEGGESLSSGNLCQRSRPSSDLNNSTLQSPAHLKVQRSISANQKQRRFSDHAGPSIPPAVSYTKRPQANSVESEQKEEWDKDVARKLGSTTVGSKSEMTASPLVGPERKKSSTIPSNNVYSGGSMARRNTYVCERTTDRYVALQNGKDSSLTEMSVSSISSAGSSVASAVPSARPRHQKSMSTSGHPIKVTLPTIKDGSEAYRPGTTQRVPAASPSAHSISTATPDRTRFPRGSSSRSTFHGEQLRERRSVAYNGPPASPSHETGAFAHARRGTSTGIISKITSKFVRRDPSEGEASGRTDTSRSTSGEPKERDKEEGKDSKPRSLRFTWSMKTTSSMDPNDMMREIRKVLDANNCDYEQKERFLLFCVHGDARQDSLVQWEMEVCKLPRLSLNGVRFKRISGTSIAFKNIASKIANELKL

CCN1CCN(Cc2ccc(NC(=O)c3ccc(C)c(Oc4ccnc5[nH]ccc45)c3)cc2C(F)(F)F)CC1
Cmax [1]: 396 ng/mL
inhibition [2]: 93%
inhibition [3]: 85.5%
inhibition [4]: Dose-Dependent Effect
inhibition [5]: 9.2%

CNc1cc(Oc2cc(C(=O)Nc3cc(N4CCN(C)CC4)cc(C(F)(F)F)c3)ccc2C)ncn1
inhibition [6]: 21.6%
inhibition [7]: 29.8%
inhibition [8]: -1%
inhibition [9]: -5.4%

CCN1CCN(Cc2ccc(NC(=O)c3ccc(C)c(/C=C/c4cnc5[nH]ccc5c4OC)c3)cc2C(F)(F)F)CC1
inhibition [10]: 77.4%
inhibition [11]: 17%
inhibition [12]: -6.1%
% of control [13]: 2.8%
residual activity [14]: 100%
